The results in this text go back to PMC6668347 (Bioorganic & medicinal chemistry, 2017).

The test system of one assay is LC3B-II. The assay can be described thus: Autophagy assay. The format is cell-based. Particulars: for LC3B-II levels: 4 h, 6 at 5 μM, BafA1 at 100 nM, versus DMSO. The procedure, abridged:
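MDA-MB-231 or MDA-MB-468 cells in DMEM with 10% FBS at 37 °C, 5% CO2, treated 4 h with test compound or DMSO vehicle. Hypoxia (1% O2) served as the autophagy positive control. Bafilomycin A1 (100 nM) was added 4 h before harvest. Cells were lysed in NP40 buffer with protease and phosphatase inhibitors, run on SDS-PAGE and transferred to PVDF. Blots were probed overnight at 4 °C with anti-LC3B (1:3000), then HRP secondary (1:10,000), with ECL detection of LC3B-I and LC3B-II.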

The target of the next assay is MELK (Homo sapiens, UniProt Q14680). Nature of the assay: MELK kinase activity inhibition. In kind it is biochemical. Particulars: for change of MELK IC50 / activity relative to parent compound 6: weaker than 6 (higher IC50).
Chain of MELK (Q14680 whole entry): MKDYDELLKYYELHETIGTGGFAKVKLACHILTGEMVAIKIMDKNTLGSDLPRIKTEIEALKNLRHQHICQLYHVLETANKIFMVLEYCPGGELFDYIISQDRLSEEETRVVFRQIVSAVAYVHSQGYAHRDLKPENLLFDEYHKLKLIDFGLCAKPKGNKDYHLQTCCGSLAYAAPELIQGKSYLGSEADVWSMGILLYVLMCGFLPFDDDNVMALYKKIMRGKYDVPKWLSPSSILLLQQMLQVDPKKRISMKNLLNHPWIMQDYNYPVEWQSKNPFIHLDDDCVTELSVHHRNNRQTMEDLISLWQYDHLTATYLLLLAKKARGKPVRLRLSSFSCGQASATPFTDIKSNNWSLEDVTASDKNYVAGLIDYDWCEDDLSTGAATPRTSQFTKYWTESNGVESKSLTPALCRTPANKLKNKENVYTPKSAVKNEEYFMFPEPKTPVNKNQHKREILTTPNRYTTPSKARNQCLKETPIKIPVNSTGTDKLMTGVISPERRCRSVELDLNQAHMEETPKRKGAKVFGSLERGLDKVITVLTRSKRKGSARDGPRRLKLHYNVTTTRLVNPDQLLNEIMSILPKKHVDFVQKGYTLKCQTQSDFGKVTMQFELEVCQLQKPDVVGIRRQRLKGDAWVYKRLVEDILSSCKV
Another assay concerns cyclin A2. The assay can be described thus: Western blot of cyclin A2 levels. In kind it is cell-based. The settings on record: over 48 h. (In general: In western blotting, separated proteins are transferred to a membrane and probed.)
Another assay has as its system p53. Nature of the assay: Western blot of p53 levels. In kind it is cell-based.
Another assay concerns the target T1, JAK3 (Homo sapiens, UniProt P52333).
T1 sequence (P52333 1-1124): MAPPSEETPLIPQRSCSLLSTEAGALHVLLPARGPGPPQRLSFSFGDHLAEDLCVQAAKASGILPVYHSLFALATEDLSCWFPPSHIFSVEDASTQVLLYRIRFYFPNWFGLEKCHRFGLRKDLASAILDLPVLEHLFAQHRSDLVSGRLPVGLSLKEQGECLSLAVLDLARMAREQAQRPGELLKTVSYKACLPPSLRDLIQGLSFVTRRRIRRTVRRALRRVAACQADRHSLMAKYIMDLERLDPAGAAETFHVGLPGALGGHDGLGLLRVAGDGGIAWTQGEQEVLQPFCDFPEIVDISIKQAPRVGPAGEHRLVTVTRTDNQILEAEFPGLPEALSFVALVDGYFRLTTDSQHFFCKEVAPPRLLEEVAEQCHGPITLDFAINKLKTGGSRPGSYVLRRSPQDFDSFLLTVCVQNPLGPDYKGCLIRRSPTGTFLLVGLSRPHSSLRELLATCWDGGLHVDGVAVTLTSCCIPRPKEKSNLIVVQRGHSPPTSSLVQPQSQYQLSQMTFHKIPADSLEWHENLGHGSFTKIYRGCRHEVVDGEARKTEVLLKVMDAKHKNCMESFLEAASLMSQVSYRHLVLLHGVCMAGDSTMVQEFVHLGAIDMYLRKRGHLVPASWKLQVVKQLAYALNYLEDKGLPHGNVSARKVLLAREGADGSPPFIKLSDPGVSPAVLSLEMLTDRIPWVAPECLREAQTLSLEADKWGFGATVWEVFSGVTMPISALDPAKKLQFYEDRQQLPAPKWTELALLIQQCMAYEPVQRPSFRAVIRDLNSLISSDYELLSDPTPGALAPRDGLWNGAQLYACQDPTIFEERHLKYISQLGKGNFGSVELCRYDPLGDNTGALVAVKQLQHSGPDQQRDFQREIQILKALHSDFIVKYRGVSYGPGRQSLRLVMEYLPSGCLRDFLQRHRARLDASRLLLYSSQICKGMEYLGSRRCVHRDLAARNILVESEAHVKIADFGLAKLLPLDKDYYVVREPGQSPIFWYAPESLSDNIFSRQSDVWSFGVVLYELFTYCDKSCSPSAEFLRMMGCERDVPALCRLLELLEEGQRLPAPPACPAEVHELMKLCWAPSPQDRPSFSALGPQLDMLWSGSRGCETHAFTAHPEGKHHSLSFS
Nature of the assay: JAK kinase activity, JAK3. In kind it is biochemical.

In the next assay the target is JAK1 (Homo sapiens, UniProt P23458). The assay can be described thus: JAK kinase activity, JAK1. In kind it is biochemical.
Chain of JAK1 (P23458 whole entry): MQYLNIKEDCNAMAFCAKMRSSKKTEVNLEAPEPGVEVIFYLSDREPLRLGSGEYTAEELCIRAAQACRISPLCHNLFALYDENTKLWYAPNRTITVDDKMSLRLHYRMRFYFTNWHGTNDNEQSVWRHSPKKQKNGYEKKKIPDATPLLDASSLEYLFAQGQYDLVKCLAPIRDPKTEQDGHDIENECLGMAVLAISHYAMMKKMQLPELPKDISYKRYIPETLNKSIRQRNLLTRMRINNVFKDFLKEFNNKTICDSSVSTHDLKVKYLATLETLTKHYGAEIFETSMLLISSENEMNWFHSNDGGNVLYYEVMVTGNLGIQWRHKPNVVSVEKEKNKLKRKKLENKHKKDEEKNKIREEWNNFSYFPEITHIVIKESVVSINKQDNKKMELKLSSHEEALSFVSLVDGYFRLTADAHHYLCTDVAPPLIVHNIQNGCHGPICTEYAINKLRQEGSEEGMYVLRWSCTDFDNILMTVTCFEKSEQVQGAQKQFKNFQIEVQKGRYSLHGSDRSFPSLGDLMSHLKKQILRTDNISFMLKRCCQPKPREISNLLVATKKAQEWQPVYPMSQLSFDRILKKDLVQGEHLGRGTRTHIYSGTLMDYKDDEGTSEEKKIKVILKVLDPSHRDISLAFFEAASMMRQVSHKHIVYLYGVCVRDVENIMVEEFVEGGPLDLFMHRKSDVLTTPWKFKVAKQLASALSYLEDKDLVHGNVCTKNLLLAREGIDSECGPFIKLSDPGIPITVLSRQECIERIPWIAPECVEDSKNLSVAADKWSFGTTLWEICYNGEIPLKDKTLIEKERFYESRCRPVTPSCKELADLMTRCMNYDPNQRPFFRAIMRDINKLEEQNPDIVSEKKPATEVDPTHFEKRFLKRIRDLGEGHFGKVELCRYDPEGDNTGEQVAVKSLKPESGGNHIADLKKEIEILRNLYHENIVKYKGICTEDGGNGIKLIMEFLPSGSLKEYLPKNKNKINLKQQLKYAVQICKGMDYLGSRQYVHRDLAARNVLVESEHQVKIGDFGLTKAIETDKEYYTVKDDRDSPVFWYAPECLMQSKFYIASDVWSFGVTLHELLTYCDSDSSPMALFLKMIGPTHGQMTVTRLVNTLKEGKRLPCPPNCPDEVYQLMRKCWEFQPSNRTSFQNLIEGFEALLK
In another assay the test system is Bcl-XL. Nature of the assay: Western blot of Bcl-XL levels. In kind it is cell-based.
The next assay concerns the target T2, BMX/ETK (Homo sapiens, UniProt P51813).
T2 sequence (P51813 1-675): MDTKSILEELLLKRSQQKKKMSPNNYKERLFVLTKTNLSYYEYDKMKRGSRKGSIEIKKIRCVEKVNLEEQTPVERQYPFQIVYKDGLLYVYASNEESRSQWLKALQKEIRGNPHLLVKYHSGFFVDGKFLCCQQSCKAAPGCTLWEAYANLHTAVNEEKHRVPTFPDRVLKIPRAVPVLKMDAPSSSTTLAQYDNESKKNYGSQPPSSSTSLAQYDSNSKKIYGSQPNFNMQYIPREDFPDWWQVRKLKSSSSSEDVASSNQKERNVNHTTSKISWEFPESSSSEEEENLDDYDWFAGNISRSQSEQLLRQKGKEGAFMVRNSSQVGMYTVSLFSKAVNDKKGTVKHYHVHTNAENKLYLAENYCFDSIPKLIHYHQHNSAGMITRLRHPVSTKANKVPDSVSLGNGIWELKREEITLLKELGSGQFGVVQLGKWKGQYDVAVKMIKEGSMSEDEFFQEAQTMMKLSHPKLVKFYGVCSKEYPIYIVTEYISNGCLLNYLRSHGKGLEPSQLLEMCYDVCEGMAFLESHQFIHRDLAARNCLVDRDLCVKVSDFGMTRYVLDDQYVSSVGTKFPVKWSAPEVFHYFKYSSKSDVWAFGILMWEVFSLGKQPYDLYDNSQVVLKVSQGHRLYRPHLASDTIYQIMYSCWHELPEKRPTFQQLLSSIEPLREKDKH
Nature of the assay: Kinase panel IC50, BMX/ETK. In kind it is biochemical.

In a further assay the test system is MDMX. The assay can be described thus: Immunoblot of MDMX levels. In kind it is cell-based. Particulars: MDA-MB-231 cells, increasing concentration. The procedure, abridged: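 MDA-MB-231 cells (DMEM, 10% FBS, 37 °C, 5% CO2) were exposed to rising test compound concentrations. Whole-cell RIPA lysates with protease and phosphatase inhibitors were prepared, and 30 µg protein was resolved by 10% SDS-PAGE and moved to nitrocellulose. Blots were probed with primary antibody overnight at 4 °C, then with IRDye 800 anti-mouse or Alexa Fluor 680 anti-rabbit IgG for 1 h at RT. Bands were read by infrared imaging.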

For another assay, the system named is phospho p53 (Ser15). The assay can be described thus: Western blot of p53 Ser15 phosphorylation. The format is cell-based. The settings on record: MDA-MB-468 cells, over 48 h.
Another assay deals with survivin. Nature of the assay: Western blot of survivin levels. In kind it is cell-based. Particulars: sustained over 48 h.
The test system of another assay is phospho STAT3 (Tyr705). The assay can be described thus: Western blot of STAT3 phosphorylation. In kind it is cell-based.
Another assay deals with phospho Akt. Nature of the assay: Western blot of Akt phosphorylation. The format is cell-based.
For a further assay, the system named is p21WAF1/CIP1. Nature of the assay: Western blot of p21 levels. In kind it is cell-based. Particulars: 5 μM, from 4 h, sustained over 48 h.
The next assay deals with JAK2 (Homo sapiens, UniProt O60674). Nature of the assay: JAK kinase activity, JAK2. The format is biochemical.
Chain of JAK2 (O60674 whole entry): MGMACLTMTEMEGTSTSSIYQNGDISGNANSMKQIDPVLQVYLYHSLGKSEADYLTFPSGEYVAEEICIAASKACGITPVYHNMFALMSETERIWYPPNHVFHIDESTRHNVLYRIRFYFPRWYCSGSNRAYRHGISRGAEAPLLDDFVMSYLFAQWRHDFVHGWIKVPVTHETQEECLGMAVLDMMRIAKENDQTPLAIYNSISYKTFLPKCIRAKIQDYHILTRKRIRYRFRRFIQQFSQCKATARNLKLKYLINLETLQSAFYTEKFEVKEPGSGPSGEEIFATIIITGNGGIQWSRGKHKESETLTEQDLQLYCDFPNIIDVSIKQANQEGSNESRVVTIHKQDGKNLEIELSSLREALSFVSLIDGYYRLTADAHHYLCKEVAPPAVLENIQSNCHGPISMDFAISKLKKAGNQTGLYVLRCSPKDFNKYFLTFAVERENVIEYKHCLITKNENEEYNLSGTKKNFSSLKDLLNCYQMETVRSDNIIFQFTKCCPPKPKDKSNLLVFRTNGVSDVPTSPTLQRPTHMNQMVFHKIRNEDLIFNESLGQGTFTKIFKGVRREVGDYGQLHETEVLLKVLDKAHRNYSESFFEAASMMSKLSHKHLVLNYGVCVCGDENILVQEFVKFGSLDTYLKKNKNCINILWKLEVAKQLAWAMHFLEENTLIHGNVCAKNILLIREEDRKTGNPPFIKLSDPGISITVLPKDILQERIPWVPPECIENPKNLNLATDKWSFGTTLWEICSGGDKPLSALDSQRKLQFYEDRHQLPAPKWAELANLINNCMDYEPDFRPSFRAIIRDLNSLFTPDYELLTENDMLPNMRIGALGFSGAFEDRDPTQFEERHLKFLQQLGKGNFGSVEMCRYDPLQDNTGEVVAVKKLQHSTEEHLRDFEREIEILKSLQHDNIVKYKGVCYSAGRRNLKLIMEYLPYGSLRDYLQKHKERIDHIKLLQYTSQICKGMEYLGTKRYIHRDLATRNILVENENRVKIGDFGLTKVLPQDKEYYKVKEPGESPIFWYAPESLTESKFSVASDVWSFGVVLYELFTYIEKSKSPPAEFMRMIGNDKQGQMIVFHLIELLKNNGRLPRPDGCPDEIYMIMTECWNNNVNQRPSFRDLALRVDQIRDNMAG

As to `CO/C1=C\C(C)=C\[C@@H](C)[C@@H](O)[C@@H](C)C/C(C)=C/C=C/[C@H](OC)[C@@H]([C@@H](C)[C@@H](O)[C@H](C)[C@@]2(O)C[C@@H](O)[C@H](C)[C@@H](C(C)C)O2)OC1=O` [BafA1, Bafilomycin A1, reference compound], the LC3B-II levels result with LC3B-II (MDA-MB-231 cells) is “more modest increase”; in the assay on LC3B-II (MDA-MB-468 cells), “substantial increase”.
With `Nc1ccc2nc(/C=C/c3ccc(C(F)(F)F)cc3)nc(NCCCN3CCOCC3)c2c1` [Compound 20], on MELK, the “change of MELK IC50 / activity relative to parent compound 6” value was “twofold reduction”.
Usually IC50 stands for the concentration that inhibits the measured activity by half. For the compound `CCN(CC)CCCC(C)Nc1nc(/C=C/c2c(Cl)cc(Cl)cc2Cl)nc2ccc(N)cc12` (stereo not shown) [Compound 6, (E)-N^4-(5-(diethylamino)pentan-2-yl)-2-(2,4,6-trichlorostyryl) quinazoline-4,6-diamine], the “cyclin A2 level” value in the assay with cyclin A2 (MDA-MB-231 cells) and in the assay with cyclin A2 (MDA-MB-468 cells) was “down-regulated” in each case. For the same compound, the p53 levels entry in the assay with p53 (MDA-MB-231 cells) is given as “does not affect”; in the assay with p53 (MDA-MB-468 cells, over 48 h), “no effect”. Also, the LC3B-II levels entry in the assay on LC3B-II (MDA-MB-231 cells) and in the assay with LC3B-II (MDA-MB-468 cells) was “pronounced increase” throughout. Further, in the assay on LC3B-II (MDA-MB-468 or MDA-MB-231 cells, LC3B-II not further increased by co-treatment with BafA1), the autophagic flux entry was “inhibiting autophagic flux”. In addition, the “inhibition of JAK kinase activity (JAK3)” value on JAK3 is recorded as “lack of inhibition”. Besides, the “inhibition of JAK kinase activity (JAK1)” value against JAK1 is reported as “lack of inhibition”. Besides, the Bcl-XL expression entry with Bcl-XL (MDA-MB-231 cells) and with Bcl-XL (MDA-MB-468 cells) was “reduced expression” throughout. Also, the IC50 against BMX/ETK and against MELK was approximately 1000 nM each time. Also, the MDMX levels entry in the assay with MDMX is “increase”. In addition, the “phosphorylation at Ser15 of p53” value in the assay with phospho p53 (Ser15) was “inhibited”. The survivin level result in the assay on survivin (MDA-MB-231 cells) and in the assay on survivin (MDA-MB-468 cells) was “down-regulation” in each case. Also, the STAT3 phosphorylation result was “inhibited” with phospho STAT3 (Tyr705) (MDA-MB-231 cells, levels recover more slowly) and “inhibited” with phospho STAT3 (Tyr705) (MDA-MB-468 cells). In the assay with phospho STAT3 (Tyr705) (MDA-MB-468 cells, at 4 h, levels restored after 8 h), the “STAT3 phosphorylation, time course” value was “completely inhibited”. Moreover, the Akt phosphorylation entry in the assay with phospho Akt is “no effect”. Besides, the p21WAF1/CIP1 level entry in the assay on p21WAF1/CIP1 (MDA-MB-231 cells) and in the assay on p21WAF1/CIP1 (MDA-MB-468 cells) was “up-regulated” each time. At JAK2, the “inhibition of JAK kinase activity (JAK2)” value is recorded as “lack of inhibition”.
Regarding `CCN(CC)CCCCNc1nc(/C=C/c2c(Cl)cc(Cl)cc2Cl)nc2ccc(N)cc12` [Compound 18, (E)-N^4-(4-(diethylamino)butyl)-2-(2,4,6-trichlorostyryl) quinazoline-4,6-diamine], the “change of MELK IC50 / activity relative to parent compound 6” value on MELK is recorded as “little effect”.
